Screening data (PubChem BioAssay)
UBC13 inh = UBC13 polyubiquitin chain formation inhibitors, primary screen, biochemical, TR-FRET, uHTS | Ubiquitin-conjugating enzyme E2 N (Homo sapiens), P61088 | inhibition, % at 20 µM | 330,000 tested, 0.47% active | AID 485273, 2010; in the data active = inhibition above about 45%, passing the limit was not always enough
MEKK3 PB1 HTS = modulators of MEKK3-MEK5 PB1 binding, primary screen, biochemical, wildtype MEKK3, multiplex bead flow cytometry, Alexa488-MEK5 | 290,000 tested, 1.4% active | binding response (% of control), % at 10 µM | bead-based flow cytometry, Alexa488-MEK5 binding to MEKK3; actives lie on both sides; 0 = blocked by unlabeled MEK5, 100 = vehicle | AID 1529, 2009 | Mitogen-activated protein kinase kinase kinase 3 (Homo sapiens), Q99759;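 active = binding response more than 3 SD above or below the average of its plate-row segment, actives on both sides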;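 also: Alexa488 bead fluorescence after subtracting the streptavidin-only scavenger bead signal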
Target sequence (Q99759 whole entry, looked up): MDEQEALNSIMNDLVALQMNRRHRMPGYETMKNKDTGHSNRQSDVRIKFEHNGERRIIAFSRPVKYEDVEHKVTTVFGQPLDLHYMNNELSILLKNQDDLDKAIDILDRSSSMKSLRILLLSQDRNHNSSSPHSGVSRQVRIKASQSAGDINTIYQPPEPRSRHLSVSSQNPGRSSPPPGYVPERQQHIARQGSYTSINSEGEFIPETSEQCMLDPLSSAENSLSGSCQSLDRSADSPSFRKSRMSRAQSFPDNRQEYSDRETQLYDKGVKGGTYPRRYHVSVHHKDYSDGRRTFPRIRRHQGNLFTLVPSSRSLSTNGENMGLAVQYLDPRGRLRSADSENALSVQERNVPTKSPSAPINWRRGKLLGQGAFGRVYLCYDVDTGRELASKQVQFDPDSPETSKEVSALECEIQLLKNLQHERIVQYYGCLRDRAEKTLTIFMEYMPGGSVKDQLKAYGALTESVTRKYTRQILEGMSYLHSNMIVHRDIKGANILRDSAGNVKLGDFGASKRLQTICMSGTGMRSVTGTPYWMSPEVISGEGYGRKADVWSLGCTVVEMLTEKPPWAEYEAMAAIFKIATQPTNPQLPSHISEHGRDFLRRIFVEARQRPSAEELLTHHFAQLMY
MEKK2 mut-MEK5 = MEK5 binding signal on mutant MEKK2 PB1, primary screen, biochemical, multiplex bead flow cytometry, Alexa488-MEK5; percent response, % at 10 µM; Alexa488-MEK5 binding to MEKK2 mutant; 290,000 tested, 0.35% active; in the data active = percent response above about 24%, passing the limit was not always enough
Apaf-1 inh = inhibitors of human Apaf-1 apoptosome, primary screen, biochemical, DEVD-Rh110 fluorescence, uHTS; AID 489030, 2010; 330,000 tested, 0.71% active; reconstituted apoptosome caspase-3 activity; Apoptotic protease-activating factor 1 (Homo sapiens), O14727; inhibition, % at 20 µM; active = inhibition of at least 40% at 20 µM
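Material: biochemical Apaf-1 apoptosome reconstitution. Medium: Hepes buffer, pH 7.5. Also added: cytochrome c activation, bis-DEVD rhodamine 110 substrate. Timing: 30 min compound preincubation, 50 min activation, room temperature. Measured by: rhodamine 110 fluorescence at Ex 480/Em 540 nm.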
MEKK2wt PB1 HTS = modulators of MEK5 binding to wildtype MEKK2, primary screen, biochemical, multiplex bead flow cytometry, Alexa488-MEK5 | Mitogen-activated protein kinase kinase kinase 2 (Homo sapiens), Q9Y2U5 | Alexa488-MEK5 binding to MEKK2 WT; actives lie on both sides | binding response (% of control), % at 10 µM | 290,000 tested, 1.1% active; in the data active = binding response below about 67% or above about 130%
Large screens that a line does not name were inactive; [ ] = another dose, or the depositor's remark. Shown are actives, neighbours in structure and some others; about 2.9% of the full set was active somewhere.

Cc1ccc(Cn2c(C(C)Nc3nc(-c4ccc(F)cc4)cs3)nc3cc(C(=O)NCCCO)ccc32)cc1 (stereo not given)	none
COc1ccc(/C=C2/C(=O)N(c3ccccc3)N=C2C)cc1Br	Apaf-1 inh 87
CN(C)CCCN(C(=O)c1ccc(S(=O)(=O)N2CCc3ccccc3C2)cc1)c1nc2c(F)cccc2s1	MEKK2 mut-MEK5 45, MEKK2wt PB1 HTS 208
COc1ccc(C)cc1N(CC(=O)Nc1ccc(S(=O)(=O)N2CCCC2)cc1)S(C)(=O)=O	none
CCOc1ccccc1NC(=O)COC(=O)c1c(CC)noc1C	none (no result: MEKK3 PB1 HTS, MEKK2 mut-MEK5, MEKK2wt PB1 HTS)
C#CCOCCOCCOCCNc1nc(N2CCN(C(=O)[C@H](CCCCN)n3cc(C(N)CO)nn3)CC2)nc(N2CCN(C(=O)[C@H](CCCCN)n3cc(C(N)COC(=O)C(F)(F)F)nn3)CC2)n1 (stereo not given in full)	UBC13 inh 76.1
Cn1c(=O)n(C)c2cc(/C=N/n3cnnc3)ccc21	none
CCC1CCCCN1CCCNC(=O)c1ccc2c(c1)c(C)c(C)n2C (stereo not given)	MEKK2wt PB1 HTS 158.0
CN(CCO)S(=O)(=O)c1ccc2c(c1)C(=NN)c1cc(S(=O)(=O)N(C)CCO)ccc1-2	none
O=C1/C(=C/c2c[nH]c3ccccc23)CCC/C1=C\c1c[nH]c2ccccc12	MEKK2 mut-MEK5 96.0
O=C(COC(=O)c1ccc2c(c1)C(=O)N(c1cccc3ncccc13)C2=O)c1ccc(Cl)cc1	MEKK3 PB1 HTS 70.0[inhibitor]
Cc1ccc(S(=O)(=O)NCCN=Cc2ccc(N(C)C)cc2)cc1	MEKK2wt PB1 HTS 61[inhibitor]
CCOC(=O)N=Nc1c2ccccc2c2nc3no[nH]c3nc12	Apaf-1 inh 88.4
CCCCN1C(=O)C2(NNc3ccccc3O2)c2ccccc21 (stereo not given)	MEKK2wt PB1 HTS 54.0
COc1cc(/C=C2/C(=O)N(c3ccccc3)N=C2C)ccc1OS(=O)(=O)c1ccccc1	Apaf-1 inh 95
CCCCn1c(NC(=O)c2ccc(F)cc2)c(C#N)c2nc3ccccc3nc21	Apaf-1 inh 94.8 (no result: MEKK3 PB1 HTS, MEKK2 mut-MEK5, MEKK2wt PB1 HTS)
C(=N\NC1=Nc2cccc3cccc1c23)/c1ccccn1	MEKK2wt PB1 HTS 8.0 (no result: UBC13 inh, Apaf-1 inh)
CCOc1ccc(C(=O)NCC(=O)NC(C)CCc2ccccc2)cc1OCC (stereo not given)	none
O=[N+]([O-])/C=C/c1cn(Cc2ccc(Cl)cc2)c2ccccc12	MEKK2wt PB1 HTS 2.0
CN1/C(=C\C=C2/SC(=S)N(CC(=O)O)C2=O)C(C)(C)c2ccccc21	MEKK3 PB1 HTS 145.0, MEKK2 mut-MEK5 880.0, MEKK2wt PB1 HTS 805.0
CC(=O)N1c2ccc(S(=O)(=O)N3CCC(C(=O)NC(C)c4ccccc4)CC3)cc2CC1C (stereo not given)	none
CO/C=C\C=C/c1nnn(-c2ccc(Cl)cc2)n1	none
Cc1cc(NC(=O)CSc2ncccc2C(=O)O)no1	none
N/C(=N\OC(=O)c1cnn(-c2ccccc2)c1C(F)(F)F)c1ccc(C(F)(F)F)cc1	none
COc1cc(NC(=O)c2cc(S(=O)(=O)N3CCCCC3)ccc2N2CCOCC2)cc(OC)c1	none (no result: MEKK3 PB1 HTS, MEKK2 mut-MEK5, MEKK2wt PB1 HTS)
O=C(CCn1c(=O)[nH]c2ccsc2c1=O)N1CC(=O)N(CCc2ccccc2)C(=O)C1	MEKK3 PB1 HTS 74.0[inhibitor]
Cc1c(C)n(C)c2ccc(C(=O)NCCCN3CCCC3)cc12	MEKK2wt PB1 HTS 142.0
CCC1CCCCN1CCCNC(=O)c1ccc2c(c1)c(C)c(C)n2CC (stereo not given)	MEKK2wt PB1 HTS 50.0
O=C(N/N=C/c1cccc2ccccc12)c1cccc(F)c1	none
Cc1ccc(N(C(=O)CNC(=O)c2ccco2)C(C(=O)NCC2CCCO2)c2ccccc2)cc1 (stereo not given)	none
OC[C@@H](O)[C@@H](O[C@H]1O[C@H](CO)[C@@H](O)[C@H](O)[C@H]1O)[C@H](O)[C@@H](O)CO	MEKK2wt PB1 HTS -4.0
CC(C)NC(=O)c1sc2nc(-c3cccs3)cc(-c3cccs3)c2c1N	none
CCOC(=O)CN(c1ccccn1)S(=O)(=O)c1ccccc1	none
CC(C)(C)OC(=O)N1CSC[C@H]1C(=O)NC[C@H](CC(=O)O)c1ccc(Cl)cc1	none
O=c1c(=NNc2ccccc2Cl)c(=O)c2ccccc12	MEKK3 PB1 HTS 77.0[inhibitor] (no result: UBC13 inh, Apaf-1 inh)
COc1cc(NS(=O)(=O)c2ccc(Br)s2)cc(OC)c1	MEKK2wt PB1 HTS -14.0
CCOC(=O)c1cccc(NC(=O)CC2Oc3ccccc3NC2=O)c1 (stereo not given)	none
Cc1ccc(N=Cc2cc3c(cc2O)OC(N)=C(C#N)C3c2ccccc2)cc1 (stereo not given)	none
COc1cccc(NC(=O)Cn2c(=O)oc3ccccc32)c1	none
O=C(Nc1ccc(OC(F)F)c(Cl)c1)C(c1ccccc1)c1ccccc1	MEKK3 PB1 HTS 147
Cc1nc2nc(SCC(=O)NCCCN3CCCCCC3)nn2c(C)c1Cc1ccccc1	MEKK2 mut-MEK5 34.0, MEKK2wt PB1 HTS 190.0
Cc1ccc(-n2nc3c(=O)n(CCCC(=O)NC4CCC(C)CC4)nc(C)c3c2C)cc1 (stereo not given)	none
Cc1cc2ccccc2n1CCNC(=O)C1CCCC1	none (no result: MEKK3 PB1 HTS, MEKK2 mut-MEK5, MEKK2wt PB1 HTS)
CCOc1ccc(CSCCNC(=S)Nc2ccccc2)cc1	MEKK3 PB1 HTS 128.0
CCC(=O)Nc1ccc(NC(=O)CSc2nnnn2Cc2ccccc2)cc1C	none
Cc1ccc(NC(=O)CSc2nc(C)c(Cc3ccccc3)c(=O)[nH]2)cc1C	MEKK2wt PB1 HTS 26
CCN1CCN(c2cc(C)c3cc(NC(=S)N4CCN(c5ccccc5)CC4)ccc3n2)CC1	none
O=S(=O)(Nc1cc(Sc2ncn[nH]2)c(O)c2ccccc12)c1ccccc1	Apaf-1 inh 93.6
COc1cccc(/C=C2/Sc3ccc(C(=O)NCCCN4CCCC4)cc3NC2=O)c1	MEKK2wt PB1 HTS 167.0
CCCCC(=Nc1ccc(N)cc1)C1=C(O)C(C(=O)OC)C(C)(C)CC1=O (stereo not given)	Apaf-1 inh 62
COc1cccc(CCN2CCC(CNS(=O)(=O)c3cc(-c4cc(C)no4)ccc3C)CC2)c1	MEKK2wt PB1 HTS 140.0
CC(C)[C@H](CO)Nc1nc(Nc2ccc(Cl)c(C(=O)O)c2)c2ncn(C(C)C)c2n1	Apaf-1 inh 44
COc1ccc(CNS(=O)(=O)c2ccc(Br)s2)cc1	none
COc1ccc(/C=C2\Sc3ccc(C(=O)NCCN4CCCCCC4)cc3N(C)C2=O)cc1	MEKK2 mut-MEK5 54.0, MEKK2wt PB1 HTS 203.0
Cc1cc(Cl)ccc1OCC(=O)N(Cc1ccco1)C1CCS(=O)(=O)C1 (stereo not given)	none
CCC1CCCCN1CCCNC(=O)c1ccc2c(c1)N(Cc1ccc(F)cc1)C(=O)c1ccccc1S2=O (stereo not given)	MEKK2wt PB1 HTS 147.0
